ChEMBL document CHEMBL1142209, “Inhibition of Plasmodium falciparum choline kinase by hexadecyltrimethylammonium bromide: a possible antimalarial mechanism” (Antimicrob Agents Chemother, 2007)

Columns and labels:
Plasmodium falciparum [1] = assay: Inhibition of phosphocholine biosynthesis in Plasmodium falciparum NF54 as intracellular free choline at 10 uM; assay type: functional, organism-based
How it was run: (§1)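 NF-54 culture (15% parasitemia, 5% hematocrit) treated 1 h at 37°C (90% N2, 5% CO2) and washed. Labelled 4 h with 40 μM [methyl-14C]choline (5.6 mCi/mmol). Cells lysed in 5% TCA with freeze-thaw; phosphatidylcholine counted in pellet. Ether-extracted supernatant split on Dowex-50W: phosphocholine unbound, free choline eluted with 1 N HCl. Compared with DMSO control.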

Plasmodium falciparum [2] = assay: Inhibition of Plasmodium falciparum NF54 trophozoite at 10 uM; assay type: functional, organism-based
How it was run: (§2)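 Sorbitol-synchronized NF-54 at 0.5% ring parasitemia, 1% hematocrit. Rings (0 h), trophozoites (24 h) or schizonts (36 h) exposed 8 h in CRPMI, then washed out. [3H]hypoxanthine (0.7 μCi/well) added at 24, 48 or 60 h respectively; harvest at 72 h and scintillation count. Read against stage-matched DMSO control; three experiments in triplicate.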

Plasmodium falciparum [3] = assay: Growth inhibition of schizont Plasmodium falciparum NF54 at 10 uM; assay type: functional, organism-based; how it was run: as §2
Plasmodium falciparum [4] = assay: Inhibition of choline kinase in Plasmodium falciparum NF54 assessed as incorporation of [methlyl-14C]choline into phosphocholine at 10 uM; how it was run: as §1
Plasmodium falciparum [5] = assay: Inhibition of phosphatidylcholine biosynthesis in Plasmodium falciparum NF54 as [methlyl-14C]choline uptake; assay type: functional, organism-based; how it was run: as §1
Plasmodium falciparum [6] = assay: Inhibition of Plasmodium falciparum NF54 as [3H]hypoxanthine uptake at 20 uM; assay type: functional, organism-based
How it was run: (§3)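 Asynchronous P. falciparum NF-54 in human B+ erythrocytes (1% hematocrit, 0.5–0.7% parasitemia) exposed to compound (DMSO stock diluted in RPMI) for 48 h. Then washed and pulsed 48 h with [3H]hypoxanthine 0.7 μCi/well. Harvested on glass-fibre filters and counted by scintillation. % inhibition vs DMSO control; three experiments in triplicate.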

Plasmodium yoelii [7] = assay: Antimalarial activity against intraperitoneal inoculated Plasmodium yoelii N67 in Swiss mice (Mus musculus) at 10 mg/kg intraperitoneal dose on day 4; assay type: functional, organism-based; set-up: dose 10 mg/kg; conditions: N-67
How it was run: (§4)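 P. yoelii N-67 in Swiss mice (22 ± 2 g, five per group), 1 × 10^5 parasitized RBC i.p. on day 0. Aqueous suspension given i.p. (0.20 ml) from 6 h post-inoculation, days 0–3. Day-4 parasitemia from Giemsa smears; % suppression = [(C − T)/C] × 100 on group means vs vehicle.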

Plasmodium yoelii [8] = assay: Antimalarial activity against intraperitoneal inoculated Plasmodium yoelii N67 in Swiss mice (Mus musculus) at 20 mg/kg intraperitoneal dose on day 4; assay type: functional, organism-based; set-up: dose 20 mg/kg; conditions: N-67; how it was run: as §4
Plasmodium falciparum [9] = assay: Inhibition of Plasmodium falciparum choline kinase at 50 uM in presence of 100 uM ATP
Plasmodium yoelii [10] = assay: Antimalarial activity against intraperitoneal inoculated Plasmodium yoelii N67 in Swiss mice (Mus musculus) at 5 mg/kg intraperitoneal dose on day 4; assay type: functional, organism-based; set-up: dose 5 mg/kg; conditions: N-67; how it was run: as §4
Plasmodium falciparum [11] = assay: Inhibition of Plasmodium falciparum choline kinase
How it was run: (§5)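 Purified recombinant PfCK (5 μg; Ni-NTA affinity plus gel filtration) incubated at 37°C for 45 min in 100 mM Tris-Cl pH 8.8, 5 mM ATP, 6 mM MgCl2, 250 μM [methyl-14C]choline (5.6 mCi/mmol). Stopped with Dowex-50W slurry; [14C]phosphocholine in supernatant counted by scintillation. DMSO control = 100%. Three experiments in triplicate.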

Plasmodium falciparum [12] = assay: Inhibition of Plasmodium falciparum NF54 as [3H]hypoxanthine uptake at 10 uM; assay type: functional, organism-based; how it was run: as §3
Plasmodium yoelii [13] = assay: Antimalarial activity against intravenously inoculated Plasmodium yoelii N67 in Swiss mice (Mus musculus) at 10 mg/kg intraperitoneal dose on day 4; assay type: functional, organism-based; set-up: dose 10 mg/kg; conditions: N-67
How it was run: (§6)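 P. yoelii N-67 in Swiss mice (22 ± 2 g, five per group), 1 × 10^4 parasitized RBC i.v. on day 0. Aqueous suspension given i.p. (0.20 ml) from 6 h post-inoculation, days 0–3. Day-4 parasitemia from Giemsa smears; % suppression = [(C − T)/C] × 100 on group means vs vehicle.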

Plasmodium yoelii [14] = assay: Antimalarial activity at day 4 against intravenously inoculated Plasmodium yoelii N67 in Swiss mice (Mus musculus) at 20 mg/kg intraperitoneal dose; assay type: functional, organism-based; set-up: dose 20 mg/kg; conditions: N-67; how it was run: as §6
Plasmodium yoelii [15] = assay: Antimalarial activity against intravenously inoculated Plasmodium yoelii N67 in Swiss mice (Mus musculus) at 5 mg/kg intraperitoneal dose on day 4; assay type: functional, organism-based; set-up: dose 5 mg/kg; conditions: N-67; how it was run: as §6
Plasmodium falciparum [16] = assay: Inhibition of Plasmodium falciparum choline kinase at 100 uM; how it was run: as §5
Plasmodium falciparum [17] = assay: Inhibition of Plasmodium falciparum NF54 ring stage at 30 uM; assay type: functional, organism-based; how it was run: as §2
Plasmodium falciparum [18] = assay: Inhibition of Plasmodium falciparum choline kinase at 50 uM in presence of 250 uM ATP
Plasmodium falciparum [19] = assay: Inhibition of Plasmodium falciparum choline kinase at 150 uM in presence of 100 uM ATP
Plasmodium falciparum [20] = assay: Inhibition of Plasmodium falciparum choline kinase at 150 uM in presence of 250 uM ATP

Row | Compound | inhibition (Plasmodium falciparum [1]) | inhibition (Plasmodium falciparum [2]) | inhibition (Plasmodium falciparum [3]) | inhibition (Plasmodium falciparum [4]) | Activity (Plasmodium falciparum [5]) | inhibition (Plasmodium falciparum [6]) | Activity (Plasmodium yoelii [7]) | Activity (Plasmodium yoelii [8]) | inhibition (Plasmodium falciparum [9]) | Activity (Plasmodium yoelii [10]) | Activity (Plasmodium falciparum [11]) | inhibition (Plasmodium falciparum [12]) | Activity (Plasmodium yoelii [13]) | Activity (Plasmodium yoelii [14]) | Activity (Plasmodium yoelii [15]) | inhibition (Plasmodium falciparum [16]) | inhibition (Plasmodium falciparum [17]) | inhibition (Plasmodium falciparum [18]) | inhibition (Plasmodium falciparum [19]) | inhibition (Plasmodium falciparum [20])
1 | hexadecyltrimethylammonium bromide | 42% | 62% | 51% | 57% | Dose-dependent effect | 81% | 52.4% | 77.2% | 60% | 36.8% | Dose-dependent effect | 62% | 64.2% | 83.7% | 48.7% | 60% | 33.3% |  |  | 
2 | C[N+]1(C)CCOC(O)(c2ccc(-c3ccc(C4(O)C[N+](C)(C)CCO4)cc3)cc2)C1 (stereo unspecified) |  |  |  |  |  |  |  |  | 16% |  |  |  |  |  |  |  |  | 16% | 18% | 18%
